Activity calls are given as the source filed them. The calls are words filed in the database; no cut-off is given here.
Experiments:
[1] = system: Ramos; assay: Antiproliferative activity against human Ramos cells after 72 hrs by CCK8 assay; assay type: functional, cell-based
[2] = molecular target: Epidermal growth factor receptor (Homo sapiens, UniProt P00533, T790M); assay: Inhibition of recombinant human N-terminal GST-tagged EGFR T790M mutant (695-end residues) expressed in baculovirus infected Sf9 cells using poly (4:1 Glu, Tyr) peptide as substrate after 60 mins by ADP-Glo assay
Epidermal growth factor receptor, sequence (P00533 25-1210 T790M limits assumed): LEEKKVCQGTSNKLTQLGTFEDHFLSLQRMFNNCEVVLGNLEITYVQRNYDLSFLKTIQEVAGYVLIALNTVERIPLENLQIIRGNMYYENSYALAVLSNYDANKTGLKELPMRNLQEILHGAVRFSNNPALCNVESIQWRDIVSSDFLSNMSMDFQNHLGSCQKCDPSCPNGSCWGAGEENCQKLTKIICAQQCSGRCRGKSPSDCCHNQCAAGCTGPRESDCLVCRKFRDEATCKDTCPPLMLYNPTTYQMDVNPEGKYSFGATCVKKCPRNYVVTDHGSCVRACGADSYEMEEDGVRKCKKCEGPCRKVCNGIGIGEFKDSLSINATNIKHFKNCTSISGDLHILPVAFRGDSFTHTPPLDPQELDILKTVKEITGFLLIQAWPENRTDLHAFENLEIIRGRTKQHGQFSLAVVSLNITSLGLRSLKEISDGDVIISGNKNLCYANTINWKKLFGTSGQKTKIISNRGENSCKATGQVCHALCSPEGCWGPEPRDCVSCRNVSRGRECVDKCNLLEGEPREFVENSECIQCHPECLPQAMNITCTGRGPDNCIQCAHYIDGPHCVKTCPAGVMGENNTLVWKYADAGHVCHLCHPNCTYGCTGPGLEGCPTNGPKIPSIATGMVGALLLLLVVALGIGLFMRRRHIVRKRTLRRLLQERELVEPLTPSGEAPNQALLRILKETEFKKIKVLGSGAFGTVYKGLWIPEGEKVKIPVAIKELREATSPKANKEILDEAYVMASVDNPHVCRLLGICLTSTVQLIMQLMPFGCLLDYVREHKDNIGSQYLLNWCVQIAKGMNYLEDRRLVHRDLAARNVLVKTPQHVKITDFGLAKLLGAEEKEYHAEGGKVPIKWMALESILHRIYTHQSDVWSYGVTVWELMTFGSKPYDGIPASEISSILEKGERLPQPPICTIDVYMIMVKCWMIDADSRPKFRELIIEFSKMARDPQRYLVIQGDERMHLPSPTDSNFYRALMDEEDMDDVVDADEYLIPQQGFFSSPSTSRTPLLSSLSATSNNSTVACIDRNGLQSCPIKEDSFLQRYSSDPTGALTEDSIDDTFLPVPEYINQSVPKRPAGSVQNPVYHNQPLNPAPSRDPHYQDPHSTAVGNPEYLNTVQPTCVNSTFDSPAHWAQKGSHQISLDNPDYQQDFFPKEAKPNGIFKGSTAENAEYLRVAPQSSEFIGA
Method in brief: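 ADP-Glo luminescent kinase assay in 1× kinase buffer with compounds at 0.1 to 1000 nM. The kinase reaction ran 60 min at room temperature, then ADP-Glo reagent stopped it and depleted ATP (40 min, RT). Detection reagent converted ADP to ATP for luciferase read-out (30 min, RT). IC50 came from curve fitting.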

[3] = system: Raji; assay: Antiproliferative activity against human Raji cells after 72 hrs by CCK8 assay; assay type: functional, cell-based
[4] = system: NAMALVA; assay: Antiproliferative activity against human NAMALWA cells after 72 hrs by CCK8 assay; assay type: functional, cell-based
Method in brief: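 Cells seeded 3,000/well in RPMI-1640 with 10% FBS at 37 °C, 5% CO2, for 4 h, then exposed to compound for 72 h. Concentrations 1.25 to 40 µM, each in five replicates. Cell number set to give an absorbance of 0.5–1.2 at 450 nm. CCK-8 read-out at 450 nm; IC50 fitted by curve fitting; values are the mean of at least three separate experiments.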

[5] = molecular target: T1, Tyrosine-protein kinase BTK (Homo sapiens, UniProt Q06187); assay: Inhibition of full length recombinant human N-terminal His-tagged BTK expressed in baculovirus infected Sf9 cells using poly (4:1 Glu, Tyr) peptide as substrate after 60 mins by ADP-Glo assay
T1 sequence (Q06187 whole entry): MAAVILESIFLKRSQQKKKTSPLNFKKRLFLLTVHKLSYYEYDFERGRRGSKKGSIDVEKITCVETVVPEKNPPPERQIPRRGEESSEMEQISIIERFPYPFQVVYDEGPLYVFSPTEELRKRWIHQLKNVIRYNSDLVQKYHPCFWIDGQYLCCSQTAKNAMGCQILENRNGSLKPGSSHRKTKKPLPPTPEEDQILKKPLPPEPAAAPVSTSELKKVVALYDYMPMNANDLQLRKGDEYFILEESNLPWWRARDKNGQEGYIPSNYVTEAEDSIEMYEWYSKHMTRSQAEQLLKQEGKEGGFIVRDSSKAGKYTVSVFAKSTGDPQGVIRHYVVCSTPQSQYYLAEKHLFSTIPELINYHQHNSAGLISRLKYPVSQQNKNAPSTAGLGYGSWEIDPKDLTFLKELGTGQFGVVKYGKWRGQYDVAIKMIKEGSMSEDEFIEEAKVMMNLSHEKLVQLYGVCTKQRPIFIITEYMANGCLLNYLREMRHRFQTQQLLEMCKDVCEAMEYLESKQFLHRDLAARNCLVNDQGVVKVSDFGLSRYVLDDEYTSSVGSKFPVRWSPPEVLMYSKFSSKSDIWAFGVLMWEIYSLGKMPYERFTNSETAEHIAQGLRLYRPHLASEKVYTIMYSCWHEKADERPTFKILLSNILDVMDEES

[6] = molecular target: T2, Tyrosine-protein kinase JAK3 (Homo sapiens, UniProt P52333); assay: Inhibition of recombinant human N-terminal GST-tagged JAK3 (781-end residues) expressed in baculovirus infected Sf9 cells using poly (4:1 Glu, Tyr) peptide as substrate after 60 mins by ADP-Glo assay
T2 sequence (P52333 whole entry): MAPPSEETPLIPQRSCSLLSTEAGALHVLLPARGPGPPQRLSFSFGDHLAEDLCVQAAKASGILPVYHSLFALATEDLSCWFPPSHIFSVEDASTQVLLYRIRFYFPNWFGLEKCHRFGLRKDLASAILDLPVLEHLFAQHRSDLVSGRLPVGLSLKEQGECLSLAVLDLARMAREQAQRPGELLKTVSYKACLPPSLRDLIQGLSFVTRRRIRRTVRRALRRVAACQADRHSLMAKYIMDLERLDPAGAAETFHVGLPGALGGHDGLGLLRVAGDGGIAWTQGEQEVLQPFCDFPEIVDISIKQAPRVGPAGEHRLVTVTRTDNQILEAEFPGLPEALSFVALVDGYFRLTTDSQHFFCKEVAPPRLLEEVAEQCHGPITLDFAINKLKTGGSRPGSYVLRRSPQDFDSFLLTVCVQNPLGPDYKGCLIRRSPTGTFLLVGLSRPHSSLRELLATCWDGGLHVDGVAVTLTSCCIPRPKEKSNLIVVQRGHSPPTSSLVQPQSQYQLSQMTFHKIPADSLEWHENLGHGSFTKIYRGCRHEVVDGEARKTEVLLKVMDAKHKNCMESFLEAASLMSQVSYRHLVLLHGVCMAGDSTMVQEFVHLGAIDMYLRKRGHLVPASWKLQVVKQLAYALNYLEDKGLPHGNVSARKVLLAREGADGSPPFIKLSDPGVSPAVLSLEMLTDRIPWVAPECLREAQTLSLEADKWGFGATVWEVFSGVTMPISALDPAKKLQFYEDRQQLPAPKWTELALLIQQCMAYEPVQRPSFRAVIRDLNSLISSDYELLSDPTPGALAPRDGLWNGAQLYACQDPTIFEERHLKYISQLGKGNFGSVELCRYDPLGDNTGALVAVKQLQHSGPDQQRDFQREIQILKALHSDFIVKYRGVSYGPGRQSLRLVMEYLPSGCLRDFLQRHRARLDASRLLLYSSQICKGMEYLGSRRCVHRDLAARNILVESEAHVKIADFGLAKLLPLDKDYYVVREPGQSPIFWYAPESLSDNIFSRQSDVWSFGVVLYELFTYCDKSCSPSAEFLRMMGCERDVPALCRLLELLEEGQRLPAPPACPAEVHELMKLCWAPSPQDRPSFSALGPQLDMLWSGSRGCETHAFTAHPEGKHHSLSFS
Method in brief: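 ADP-Glo luminescent kinase assay with commercial JAK3 kinase enzyme system, in 1× kinase buffer, compounds at 0.1–1000 nM. The kinase reaction ran for 60 min at room temperature, followed by ADP-Glo reagent for 40 min to stop the reaction and deplete ATP, then detection reagent for 30 min. Luminescence was read and curves were fitted to give IC50.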

[7] = system: NAMALVA; assay: Induction of apoptosis in human NAMALWA cells assessed as morphological changes at 5 uM by acridine orange/ethidium bromide staining based phase contrast microscopic assay; assay type: functional, cell-based
[8] = system: NAMALVA; assay: Induction of apoptosis in human NAMALWA cells assessed as late apoptotic cells at 1 uM after 48 hrs by Annexin V-FITC/propidium iodide staining based flow cytometry (reference value: 0%); assay type: functional
[9] = system: PBMC; assay: Cytotoxicity against human PBMC assessed as morphological changes at 5 to 20 uM after 24 hrs by acridine orange/ethidium bromide staining based phase contrast microscopic method; assay type: cell-based
Method in brief: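 PBMC were isolated from a healthy adult 's venous blood (ACD anticoagulant) by Lymphoprep density separation, washed in PBS and seeded at 200,000–250,000 cells/well. Treated in RPMI-1640 with 10% FBS at 37 °C, 5% CO2, for 24 h, with five replicates per concentration. Morphology was checked by phase-contrast microscopy and AO/EB staining; live cells were counted manually in a counting chamber.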

[10] = molecular target: T1, Tyrosine-protein kinase BTK; assay: Inhibition of BTK phosphorylation in human NAMALWA cells after 48 hrs by Western blot method; assay type: cell-based
Method in brief: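 NAMALWA cells were treated at 1, 5 and 10 µM for 48 h and lysed; lysates were cleared at 14,000 g for 15 min at 4 °C. 50 µg protein was resolved on 8–12% SDS-PAGE and transferred to PVDF. The membrane was blocked in 5% skim milk for 2 h at room temperature, then probed overnight at 4 °C for BTK and p-BTK. Detection was by ECL.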

[11] = system: Raji; assay: Potency index, ratio of ibrutinib IC50 to compound IC50 for antiproliferative activity against human Raji cells; assay type: functional
[12] = system: NAMALVA; assay: Induction of apoptosis in human NAMALWA cells assessed as early apoptotic cells at 1 uM after 48 hrs by Annexin V-FITC/propidium iodide staining based flow cytometry (reference value: 0%); assay type: functional
[13] = system: NAMALVA; assay: Induction of apoptosis in human NAMALWA cells assessed as late apoptotic cells at 2 uM after 48 hrs by Annexin V-FITC/propidium iodide staining based flow cytometry (reference value: 0%); assay type: functional
[14] = system: NAMALVA; assay: Induction of apoptosis in human NAMALWA cells assessed as necrotic cells at 5 uM after 48 hrs by Annexin V-FITC/propidium iodide staining based flow cytometry (reference value: 4.05%); assay type: functional
[15] = system: NAMALVA; assay: Induction of apoptosis in human NAMALWA cells assessed as early apoptotic cells at 5 uM after 48 hrs by Annexin V-FITC/propidium iodide staining based flow cytometry (reference value: 0%); assay type: functional
[16] = system: NAMALVA; assay: Induction of apoptosis in human NAMALWA cells assessed as necrotic cells at 1 uM after 48 hrs by Annexin V-FITC/propidium iodide staining based flow cytometry (reference value: 4.05%); assay type: functional
[17] = system: NAMALVA; assay: Potency index, ratio of ibrutinib IC50 to compound IC50 for antiproliferative activity against human NAMALWA cells; assay type: functional
[18] = system: NAMALVA; assay: Induction of apoptosis in human NAMALWA cells assessed as late apoptotic cells at 5 uM after 48 hrs by Annexin V-FITC/propidium iodide staining based flow cytometry (reference value: 0%); assay type: functional
[19] = system: NAMALVA; assay: Induction of apoptosis in human NAMALWA cells assessed as necrotic cells at 2 uM after 48 hrs by Annexin V-FITC/propidium iodide staining based flow cytometry (reference value: 4.05%); assay type: functional
[20] = system: NAMALVA; assay: Induction of apoptosis in human NAMALWA cells assessed as early apoptotic cells at 2 uM after 48 hrs by Annexin V-FITC/propidium iodide staining based flow cytometry (reference value: 0%); assay type: functional

SMILES	IC50 [1] [µM]	IC50 [2] [µM]	IC50 [3] [µM]	IC50 [4] [µM]	IC50 [5] [µM]	IC50 [6] [µM]	Activity [7]	Activity [8] [%]	Activity [9]	inhibition [10]	Ratio IC50 [11]	Activity [12] [%]	Activity [13] [%]	Activity [14] [%]	Activity [15] [%]	Activity [16] [%]	Ratio IC50 [17]	Activity [18] [%]	Activity [19] [%]	Activity [20] [%]
C=CC(=O)Nc1cccc(Nc2nc(Nc3ccc(OCC(=O)NCC(=O)OC)cc3)ncc2Cl)c1	20.9	> 0.1	18	16.9	0.0065	0.496	–	–	–	–	–	–	–	–	–	–	–	–	–	–
C=CC(=O)Nc1cccc(Nc2nc(Nc3ccc(OCC(=O)NC(C)C(=O)OC)cc3)ncc2Cl)c1 (stereo not drawn)	40.8	> 0.1	25.2	29.3	0.0087	> 0.5	–	–	–	–	–	–	–	–	–	–	–	–	–	–
C=CC(=O)Nc1cccc(Nc2nc(Nc3ccc(OCC(=O)NCC(=O)O)cc3)ncc2Cl)c1	> 40	> 0.1	> 40	> 40	0.0112	> 0.5	–	–	–	–	–	–	–	–	–	–	–	–	–	–
C=CC(=O)Nc1cccc(Nc2nc(Nc3ccc(OCC(=O)N4CCCC4C(=O)OC)cc3)ncc2Cl)c1 (stereo not drawn)	19.7	> 0.1	6.7	4.8	0.0087	0.196	Active	5.83	Non-Toxic	Dose-dependent effect	3	4.94	7.43	1.67	8.75	0.92	4	13.33	0.82	6.96
C=CC(=O)N1CCC[C@@H](n2nc(-c3ccc(Oc4ccccc4)cc3)c3c(N)ncnc32)C1 [IBRUTINIB]	–	–	–	19.6	–	–	Active	–	–	–	–	–	–	0.73	4.06	–	–	5.75	–	–

Source: ChEMBL document CHEMBL4229440, “Novel amino acid-substituted diphenylpyrimidine derivatives as potent BTK inhibitors against B cell lymphoma cell lines” (Bioorg Med Chem, 2018)
